Converted amounts (≈) assume the structure as drawn.
Key:
Peptide deformylase [1] = molecular target: T1, Peptide deformylase (Streptococcus pneumoniae serotype 4 (strain ATCC BAA-334 / TIGR4), UniProt Q9F2F0); assay: Inhibition of Streptococcus pneumoniae PDF assessed as formate release from fMAS peptide substrate after 20 mins by formate dehydrogenase coupled assay
T1 sequence (Q9F2F0 whole entry): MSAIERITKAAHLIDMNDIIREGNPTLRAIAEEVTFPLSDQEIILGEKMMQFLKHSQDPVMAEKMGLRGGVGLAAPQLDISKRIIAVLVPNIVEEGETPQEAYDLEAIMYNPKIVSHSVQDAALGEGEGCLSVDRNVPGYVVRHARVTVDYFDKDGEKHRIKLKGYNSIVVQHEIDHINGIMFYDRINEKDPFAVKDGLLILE

Haemophilus influenzae [2] = assay: Antibacterial activity against Haemophilus influenzae Q1 by broth microdilution method; type: functional
Outline: (§1)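 Broth microdilution following NCCLS document M7-A4. Serial two-fold dilutions from 0.06 to 64 mcg/ml were tested. The MIC was the lowest concentration preventing visible growth, with the endpoint read with the aid of a mirror reader.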

[3] = Metabolic stability of the compound in human blood assessed as compound remaining at 2000 ng/mL after 2 hrs; type: ADME, tissue-based; conditions: read-out: Stability
Outline: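 Samples (n = 3) were spiked into fresh human blood at 2000 ng/mL, incubated at 37 °C for 120 min, and reported as % recovered at 2 h.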

Peptide deformylase [4] = molecular target: T2, Peptide deformylase (Staphylococcus aureus, UniProt P68826); assay: Inhibition of Staphylococcus aureus PDF assessed as formate release from fMAS peptide substrate after 20 mins by formate dehydrogenase coupled assay
T2 sequence (P68826 whole entry): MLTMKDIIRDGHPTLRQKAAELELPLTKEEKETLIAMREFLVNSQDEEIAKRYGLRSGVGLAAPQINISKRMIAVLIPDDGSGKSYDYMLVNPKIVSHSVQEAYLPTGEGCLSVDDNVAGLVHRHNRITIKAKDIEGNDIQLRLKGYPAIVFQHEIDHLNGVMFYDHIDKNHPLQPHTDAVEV

Enterococcus faecalis = assay: Antibacterial activity against Enterococcus faecalis 7 by broth microdilution method; type: functional; outline: as §1
[5] = Metabolic stability of the compound in rat blood assessed as compound remaining at 2000 ng/mL after 2 hrs; type: ADME, tissue-based; conditions: read-out: Stability
[6] = Inhibition of Haemophilus influenzae PDF assessed as formate release from fMAS peptide substrate after 20 mins by formate dehydrogenase coupled assay
Outline: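 Coupled assay in which formate released from the fMAS peptide is oxidized by formate dehydrogenase, reducing NAD to NADH, read as the rise in absorbance at 340. Reactions were started by adding PDF and velocities measured for 20 min at 25 °C. Values are the mean of at least 2 runs.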

Moraxella catarrhalis = assay: Antibacterial activity against Moraxella catarrhalis 1502 by broth microdilution method; type: functional; outline: as §1
Streptococcus pneumoniae [7] = assay: Antibacterial activity against Streptococcus pneumoniae 1629 by broth microdilution method; type: functional; outline: as §1
Staphylococcus aureus = assay: Antibacterial activity against Staphylococcus aureus Oxford by broth microdilution method; type: functional; outline: as §1
[8] = Oral bioavailability in monkey at 5.1 mg/kg; type: ADME, organism-based, Macaca mulatta; conditions: rhesus monkey, in vivo
Outline: (§2)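 Single-compound pharmacokinetics with n = 3 per species, given i.v. and p.o. Reported measures are plasma clearance after i.v. dosing, dose-normalized AUC(0–inf) after oral dosing, and oral bioavailability.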

Rattus norvegicus = assay: Dose normalized AUC (0 to infinity) in rat at 27.1 mg/kg, po; type: ADME, organism-based; design: dose 27.1 mg/kg, route oral; conditions: in vivo; outline: as §2
Haemophilus influenzae [9] = assay: Antibacterial activity against Haemophilus influenzae H128 infected in rat respiratory tract infection model assessed as reduction in bacterial count at 300 mg/kg, po bid for 2 days relative to control; type: functional
Outline: (§3)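 Rat respiratory tract infection models with oral b.i.d. dosing. Efficacy was read as bacterial lung counts (log10 cfu/mL) compared with non-treated controls.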

[10] = Plasma clearance in monkey at 3 mg/kg, iv; type: ADME, organism-based, Macaca mulatta; design: dose 3 mg/kg, route intravenous; conditions: rhesus monkey; outline: as §2
Streptococcus pneumoniae [11] = assay: Antibacterial activity against Streptococcus pneumoniae 1629 infected in rat respiratory tract infection model assessed as reduction in bacterial count at 75 mg/kg, po bid for 4 days relative to control; type: functional; outline: as §3
[12] = Oral bioavailability in dog at 6.5 mg/kg; type: ADME, organism-based, Canis lupus familiaris; conditions: in vivo; outline: as §2
Canis familiaris = assay: Dose normalized AUC (0 to infinity) in dog at 6.5 mg/kg, po; type: ADME, organism-based, Canis lupus familiaris; design: dose 6.5 mg/kg, route oral; conditions: in vivo; outline: as §2
[13] = Oral bioavailability in rat at 27.1 mg/kg; type: ADME, organism-based; conditions: in vivo
Outline: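 Rat oral bioavailability (n = 3) was estimated from a non-crossover study comparing i.v. and p.o. dosing.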

Rhesus monkey = assay: Dose normalized AUC (0 to infinity) in monkey at 5.1 mg/kg, po; type: ADME, organism-based, Macaca mulatta; design: dose 5.1 mg/kg, route oral; conditions: in vivo; outline: as §2
[14] = Plasma clearance in dog at 4.5 mg/kg, iv; type: ADME, organism-based, Canis lupus familiaris; design: dose 4.5 mg/kg, route intravenous; outline: as §2
Streptococcus pneumoniae [15] = assay: Antibacterial activity against Streptococcus pneumoniae 1629 infected in rat respiratory tract infection model assessed as reduction in bacterial count at 150 mg/kg, po bid for 4 days relative to control; type: functional; outline: as §3

Structure (SMILES)	IC50 (Peptide deformylase [1])	MIC (Haemophilus influenzae [2])	remaining at 2 h, 2000 ng/mL [3]	IC50 (Peptide deformylase [4])	MIC (Enterococcus faecalis)	remaining at 2 h, 2000 ng/mL [5]	IC50 [6]	MIC (Moraxella catarrhalis)	MIC (Streptococcus pneumoniae [7])	MIC (Staphylococcus aureus)	other results
CC(C)(C)C(=O)NC(=O)[C@@H]1CCCN1C(=O)[C@H](CC1CCCC1)CN(O)C=O	1.3 nM	2 µg/mL (≈ 5.06 µM)	80.6%	10 nM	4 µg/mL (≈ 10.1 µM)	29%	18 nM	≤ 0.06 µg/mL	2 µg/mL (≈ 5.06 µM)	2 µg/mL (≈ 5.06 µM)	–
O=CN(O)C[C@@H](CC1CCCC1)C(=O)N1CCC[C@H]1C(=O)NC(=O)c1ccccc1	–	0.5 µg/mL (≈ 1.2 µM)	–	–	1 µg/mL (≈ 2.41 µM)	27.2%	3.8 nM	≤ 0.06 µg/mL	0.25 µg/mL (≈ 0.602 µM)	1 µg/mL (≈ 2.41 µM)	–
CC(C)OC(=O)NC(=O)[C@@H]1CCCN1C(=O)[C@H](CC1CCCC1)CN(O)C=O	0.48 nM	0.25 µg/mL (≈ 0.629 µM)	49.6%	2 nM	4 µg/mL (≈ 10.1 µM)	0%	4.7 nM	≤ 0.06 µg/mL	0.25 µg/mL (≈ 0.629 µM)	0.25 µg/mL (≈ 0.629 µM)	–
CC(C)(C)OC(=O)NC(=O)[C@@H]1CCCN1C(=O)[C@H](CC1CCCC1)CN(O)C=O	0.52 nM	0.25 µg/mL (≈ 0.608 µM)	52%	3.4 nM	1 µg/mL (≈ 2.43 µM)	27.6%	3.2 nM	≤ 0.06 µg/mL	0.25 µg/mL (≈ 0.608 µM)	1 µg/mL (≈ 2.43 µM)	–
O=CN(O)C[C@@H](CC1CCCC1)C(=O)N1CCC[C@H]1C(=O)NC(=O)OC1CCC1	0.51 nM	0.5 µg/mL (≈ 1.22 µM)	31.7%	2.4 nM	1 µg/mL (≈ 2.44 µM)	0%	5.8 nM	≤ 0.06 µg/mL	0.25 µg/mL (≈ 0.611 µM)	0.5 µg/mL (≈ 1.22 µM)	–
O=CN(O)C[C@@H](CC1CCCC1)C(=O)N1CCC[C@H]1C(=O)NC(=O)OC1CCCC1	0.26 nM	1 µg/mL (≈ 2.36 µM)	57.5%	1.4 nM	1 µg/mL (≈ 2.36 µM)	0%	3.1 nM	≤ 0.06 µg/mL	0.125 µg/mL (≈ 0.295 µM)	0.5 µg/mL (≈ 1.18 µM)	–
O=CN(O)C[C@@H](CC1CCCC1)C(=O)N1CCC[C@H]1C(=O)NC(=O)OC1CCCCC1	0.3 nM	1 µg/mL (≈ 2.29 µM)	45.8%	1.5 nM	0.5 µg/mL (≈ 1.14 µM)	0.4%	2.3 nM	≤ 0.06 µg/mL	0.125 µg/mL (≈ 0.286 µM)	0.25 µg/mL (≈ 0.571 µM)	–
O=CN(O)C[C@@H](CC1CCCC1)C(=O)N1CCC[C@H]1C(=O)NC(=O)OC1CCOCC1	0.66 nM	0.5 µg/mL (≈ 1.14 µM)	23%	4.4 nM	2 µg/mL (≈ 4.55 µM)	9.5%	3.1 nM	≤ 0.06 µg/mL	0.25 µg/mL (≈ 0.569 µM)	1 µg/mL (≈ 2.28 µM)	–
CCNC(=O)NC(=O)[C@@H]1CCCN1C(=O)[C@H](CC1CCCC1)CN(O)C=O	0.44 nM	0.5 µg/mL (≈ 1.31 µM)	111%	2 nM	2 µg/mL (≈ 5.23 µM)	58.6%	4.9 nM	≤ 0.06 µg/mL	0.25 µg/mL (≈ 0.654 µM)	0.5 µg/mL (≈ 1.31 µM)	bioavailability [8]: 20%; AUC/dose (Rattus norvegicus): 43.3 ng·h/mL/mg/kg; log10CFU/ml (Haemophilus influenzae [9]): 4.21; clearance [10]: 29.4 mL/min/kg; log10CFU/ml (Streptococcus pneumoniae [11]): 3.86; bioavailability [12]: 100%; AUC/dose (Canis familiaris): 629.9 ng·h/mL/mg/kg; bioavailability [13]: 30%; AUC/dose (Rhesus monkey): 111.4 ng·h/mL/mg/kg; clearance [14]: 36.3 mL/min/kg; log10CFU/ml (Streptococcus pneumoniae [15]): 3.86
O=CN(O)C[C@@H](CC1CCCC1)C(=O)N1CCC[C@H]1C(=O)NC(=O)NCCc1ccccc1	0.12 nM	4 µg/mL (≈ 8.72 µM)	92.2%	0.86 nM	0.5 µg/mL (≈ 1.09 µM)	–	3.6 nM	≤ 0.06 µg/mL	≤ 0.06 µg/mL	≤ 0.06 µg/mL	–
